From ChEMBL document CHEMBL1799920, “Total synthesis and pharmacological characterization of solomonsterol A, a potent marine pregnane-X-receptor agonist endowed with anti-inflammatory activity” (J Med Chem, 2011)
Calls of active or inactive are those of the source.

Experiments:
[1] = system: Mus musculus; assay: Antiinflammatory activity against trinitrobenzenesulfonic acid-induced colitis in human PXR expressing transgenic C57/BL6 mouse assessed as decrease in occurrence of diarrhea at 10 mg/kg, ip qd administered 3 days before TNBS challenge measured after 7 days; type: functional, organism-based; design: dose 10 mg/kg; settings: C57Bl/6
Procedure, shortened: (§1)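 Male hPXR mice (human PXR on mouse PXR-null background). Fasted 16 h and lightly anaesthetised with ketamine/xylazine, then given TNBS 0.5 mg/mouse in 50% ethanol intrarectally in 150 μL. Drug was dissolved in DMSO, diluted in 1% methylcellulose and given i.p. once daily for 3 days before TNBS. Vehicle controls received methylcellulose. Mice were sacrificed 4 days after TNBS; n = 6–7 per group.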

[2] = system: Mus musculus; assay: Antiinflammatory activity against trinitrobenzenesulfonic acid-induced colitis in human PXR expressing transgenic C57/BL6 mouse assessed as decrease in leukocyte infiltration in colon at 10 mg/kg, ip administered on day 1 after TNBS challenge measured after 5 days by microscopically; type: functional, organism-based; design: dose 10 mg/kg; settings: C57Bl/6
Procedure, shortened: (§2)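 Therapeutic protocol in male hPXR mice. Colitis was induced with intrarectal TNBS 0.5 mg/mouse in 50% ethanol after a 16 h fast and light ketamine/xylazine anaesthesia. Drug at 10 mg/kg was given once daily from day 1 after TNBS. Mice were sacrificed 5 days after TNBS; n = 4–6 per group.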

[3] = system: Mus musculus; assay: Antiinflammatory activity against trinitrobenzenesulfonic acid-induced colitis in human PXR expressing transgenic C57/BL6 mouse assessed as decrease in weight loss at 10 mg/kg, ip administered on day 1 after TNBS challenge measured after 5 days; type: functional, organism-based; design: dose 10 mg/kg; settings: C57Bl/6; procedure, shortened: as §2
[4] = system: Mus musculus; assay: Antiinflammatory activity against trinitrobenzenesulfonic acid-induced colitis in human PXR expressing transgenic C57/BL6 mouse assessed as decrease in goblet cells in colon at 10 mg/kg, ip administered on day 1 after TNBS challenge measured after 5 days by microscopically; type: functional, organism-based; design: dose 10 mg/kg; settings: C57Bl/6; procedure, shortened: as §2
[5] = system: Mus musculus; assay: Antiinflammatory activity against trinitrobenzenesulfonic acid-induced colitis in human PXR expressing transgenic C57/BL6 mouse assessed as decrease in edema of colon at 10 mg/kg, ip administered on day 1 after TNBS challenge measured after 5 days; type: functional, organism-based; design: dose 10 mg/kg; settings: C57Bl/6; procedure, shortened: as §2
[6] = system: Mus musculus; assay: Antiinflammatory activity against trinitrobenzenesulfonic acid-induced colitis in human PXR expressing transgenic C57/BL6 mouse assessed as decrease in TNF-alpha protein level in colon at 10 mg/kg, ip qd after 5 days by ELISA; type: functional, organism-based; design: dose 10 mg/kg; settings: C57Bl/6; procedure, shortened: as §1
[7] = system: Mus musculus; assay: Antiinflammatory activity against trinitrobenzenesulfonic acid-induced colitis in human PXR expressing transgenic C57/BL6 mouse assessed as decrease in occurrence of diarrhea at 10 mg/kg, ip administered on day 1 after TNBS challenge measured after 5 days; type: functional, organism-based; design: dose 10 mg/kg; settings: C57Bl/6; procedure, shortened: as §2
[8] = system: Mus musculus; assay: Antiinflammatory activity against trinitrobenzenesulfonic acid-induced colitis in human PXR expressing transgenic C57/BL6 mouse assessed as decrease in MIP-1alpha protein level in colon at 10 mg/kg, ip qd after 5 days; type: functional, organism-based; design: dose 10 mg/kg; settings: C57Bl/6
[9] = system: Mus musculus; assay: Antiinflammatory activity against trinitrobenzenesulfonic acid-induced colitis in human PXR expressing transgenic C57/BL6 mouse assessed as induction of CYP3A11 mRNA expression in colon at 10 mg/kg, ip qd after 5 days by quantitative RT-PCR; type: functional, organism-based; design: dose 10 mg/kg; settings: C57Bl/6; procedure, shortened: as §1
[10] = system: Mus musculus; assay: Antiinflammatory activity against trinitrobenzenesulfonic acid-induced colitis in human PXR expressing transgenic C57/BL6 mouse assessed as decrease in colonic myeloperoxidase level at 10 mg/kg, ip administered on day 1 after TNBS challenge measured after 5 days; type: functional, organism-based; design: dose 10 mg/kg; settings: C57Bl/6; procedure, shortened: as §2
[11] = system: Mus musculus; assay: Antiinflammatory activity against trinitrobenzenesulfonic acid-induced colitis in human PXR expressing transgenic C57/BL6 mouse assessed as decrease in thickening of colon wall at 10 mg/kg, ip administered on day 1 after TNBS challenge measured after 5 days by microscopically; type: functional, organism-based; design: dose 10 mg/kg; settings: C57Bl/6; procedure, shortened: as §2
[12] = system: Mus musculus; assay: Antiinflammatory activity against trinitrobenzenesulfonic acid-induced colitis in human PXR expressing transgenic C57/BL6 mouse assessed as decrease in evidence of mucosal hemorrhage in colon at 10 mg/kg, ip administered on day 1 after TNBS challenge measured after 5 days; type: functional, organism-based; design: dose 10 mg/kg; settings: C57Bl/6; procedure, shortened: as §2
[13] = system: Mus musculus; assay: Antiinflammatory activity against trinitrobenzenesulfonic acid-induced colitis in human PXR expressing transgenic C57/BL6 mouse assessed as decrease in evidence of mucosal hemorrhage in colon at 10 mg/kg, ip qd administered 3 days before TNBS challenge measured after 7 days; type: functional, organism-based; design: dose 10 mg/kg; settings: C57Bl/6; procedure, shortened: as §1
[14] = system: Mus musculus; assay: Antiinflammatory activity against trinitrobenzenesulfonic acid-induced colitis in human PXR expressing transgenic C57/BL6 mouse assessed as decrease in presence of indurations in colon at 10 mg/kg, ip qd administered 3 days before TNBS challenge measured after 7 days; type: functional, organism-based; design: dose 10 mg/kg; settings: C57Bl/6; procedure, shortened: as §1
[15] = system: Mus musculus; assay: Antiinflammatory activity against trinitrobenzenesulfonic acid-induced colitis in human PXR expressing transgenic C57/BL6 mouse assessed as decrease in thickness of colon at 10 mg/kg, ip qd administered 3 days before TNBS challenge measured after 7 days; type: functional, organism-based; design: dose 10 mg/kg; settings: C57Bl/6; procedure, shortened: as §1
[16] = system: Mus musculus; assay: Antiinflammatory activity against trinitrobenzenesulfonic acid-induced colitis in human PXR expressing transgenic C57/BL6 mouse assessed as decrease in presence of indurations in colon at 10 mg/kg, ip administered on day 1 after TNBS challenge measured after 5 days; type: functional, organism-based; design: dose 10 mg/kg; settings: C57Bl/6; procedure, shortened: as §2
[17] = system: THP-1; assay: Inhibition of NF-kappaB p65 DNA binding activity in LPS-stimulated human THP1 cells at 10 uM after 3 hrs by electrophoretic mobility shift assay; type: cell-based
Procedure, shortened: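 THP-1 cells were pretreated with compound (10 μM) or vehicle for 3 h, then LPS 1 μg/mL was added for 20 h. Nuclear extracts were incubated with biotinylated NF-κB probe for 20 min at room temperature, run on a 6% native gel and detected by chemiluminescence. Specificity was checked by cold-probe competition and p65 antibody supershift. Three independent experiments.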

[18] = system: Mus musculus; assay: Antiinflammatory activity against trinitrobenzenesulfonic acid-induced colitis in human PXR expressing transgenic C57/BL6 mouse assessed as decrease in weight loss at 10 mg/kg, ip qd administered 3 days before TNBS challenge measured after 7 days; type: functional, organism-based; design: dose 10 mg/kg; settings: C57Bl/6; procedure, shortened: as §1
[19] = system: Mus musculus; assay: Antiinflammatory activity against trinitrobenzenesulfonic acid-induced colitis in human PXR expressing transgenic C57/BL6 mouse assessed as increase in TGF-beta1 protein level in colon at 10 mg/kg, ip qd after 5 days; settings: C57Bl/6
[20] = system: Mus musculus; assay: Antiinflammatory activity against trinitrobenzenesulfonic acid-induced colitis in human PXR expressing transgenic C57/BL6 mouse assessed as decrease in colonic myeloperoxidase activity at 10 mg/kg, ip qd after 5 days using trimethylbenzidine as substrate by spectrophotometry; type: functional, organism-based; design: dose 10 mg/kg; settings: C57Bl/6; procedure, shortened: as §1

Measured: Activity

C[C@H](CCCOS(=O)(=O)O)[C@H]1CC[C@H]2[C@@H]3CC[C@H]4C[C@H](OS(=O)(=O)O)[C@@H](OS(=O)(=O)O)C[C@]4(C)[C@H]3CC[C@]12C [SOLOMONSTEROL A]
active: [1] | [2] | [3] | [4] | [5] | [6] | [7] | [8] | [9] | [10] | [11] | [12] | [13] | [14] | [15] | [16] | [17] | [18] | [19] | [20]
